SKKanGAS inh = S. pyogenes SKKanGAS growth inhibitors in kanamycin, primary screen, streptokinase expression inhibitor project, SKKanGAS strain, BacTiter-Glo luminescence; 6 h; inhibition, % at 7.5 µM; 300,000 tested, 1.3% active; AID 1662, 2009;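 active = mean replicate score, as percent of positive control median, at least 50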;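 note: strain carries kanamycin resistance gene driven by streptokinase promoter and grows in 40 µg/ml kanamycin; loss of luminescence reflects streptokinase promoter inhibition or plain growth inhibition; 0% = median of DMSO wells and 100% = positive control at its reference dose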
Calb FLC = C. albicans growth inhibition with fluconazole, primary screen, CaCi-2 strain, Alamar Blue fluorescence; C. albicans CaCi-2 (fluconazole-resistant clinical isolate) + fluconazole, 48 h; growth inhibition, % (no concentration beside the values); 300,000 tested, 0.57% active; AID 1979, 2009;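 active = growth inhibition above about 58% in most replicates, limit read from the data, passing the limit was not always enough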;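 note: all wells also contain fluconazole at 8 µg/ml as a sub-toxic cotreatment; 0% = median of DMSO wells and 100% = median of geldanamycin control wells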
Beta apoptosis = inhibitors of cytokine-induced beta cell apoptosis, primary screen, luminescence; protection from apoptosis, % (no concentration beside the values); INS-1E cytokine-induced death, ATP luminescence, 48 h; percent of positive-control rescue, neutral wells zero; 300,000 tested, 0.8% active; AID 435005, 2010;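 active = Every replicate reaches about 75%, or at least half do and their mean reaches it too, limit read from the data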;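 note: 0% = cytokine-treated negative control wells and 100% = positive control rescue; higher means more ATP so stronger rescue from cytokine killing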
T cruzi repl = inhibitors of intracellular T. cruzi growth, primary screen, luminescence, NIH3T3 host cells | T. cruzi beta-gal in NIH3T3, 90 h | inhibition, % (test concentration not listed) | 300,000 tested, 1.4% active | AID 1885, 2009;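 active = mean inhibition across valid replicates above about 55%, limit read from the data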;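 note: signal also drops with host cell toxicity which is not excluded here; 0% = plate median of DMSO wells and 100% = zero luminescence signal; higher percent means less beta-gal luminescence so fewer parasites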
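compound dosing = single 50 nL compound addition per well in DMSO | material = NIH/3T3 host cells with β-galactosidase reporter T. cruzi | input = 5,000 host fibroblasts per well | timing = ≥90 h infection period, 3 h prior cell attachment | read-out basis = percent inhibition of parasite-derived β-gal signal | detection = GalScreen β-gal luminescence, detergent lysis, 60 min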
CSC inhib = cancer stem cell viability inhibitors, primary screen, luminescence | cancer stem cell-like cells viability | inhibition, % at 7.5 µM | 300,000 tested, 1.1% active | AID 2717, 2010; in the data active = inhibition above about 75%; tested in HMLE shEcad cells
Mdm2 MdmX PPI = inhibitors of human Mdm2-MdmX association, primary screen, cell-based, luminescence, split luciferase, SaOS-2, uHTS; 330,000 tested, 3% active; inhibition, % at 8 µM; Protein Mdm4 (Homo sapiens) + E3 ubiquitin-protein ligase Mdm2 (Homo sapiens), …; SaOS-2 split-luciferase Mdm2/MdmX complementation;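 active = inhibition of at least 50% at 8 µM in the primary screen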
Target sequence (O15151 whole entry, looked up): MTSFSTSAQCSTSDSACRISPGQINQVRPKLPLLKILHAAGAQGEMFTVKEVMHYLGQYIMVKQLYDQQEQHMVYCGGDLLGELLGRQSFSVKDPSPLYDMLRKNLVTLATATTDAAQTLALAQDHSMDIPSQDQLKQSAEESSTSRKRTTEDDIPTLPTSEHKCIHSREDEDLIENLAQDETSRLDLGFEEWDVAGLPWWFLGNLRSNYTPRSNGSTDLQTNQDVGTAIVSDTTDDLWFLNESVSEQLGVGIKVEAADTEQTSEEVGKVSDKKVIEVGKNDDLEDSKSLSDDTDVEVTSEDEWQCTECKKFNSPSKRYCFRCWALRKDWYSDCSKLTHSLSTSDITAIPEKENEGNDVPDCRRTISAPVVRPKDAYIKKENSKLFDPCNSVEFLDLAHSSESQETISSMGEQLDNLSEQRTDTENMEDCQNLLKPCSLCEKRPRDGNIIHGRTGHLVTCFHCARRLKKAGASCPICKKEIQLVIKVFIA
Target sequence (Q00987 whole entry, looked up): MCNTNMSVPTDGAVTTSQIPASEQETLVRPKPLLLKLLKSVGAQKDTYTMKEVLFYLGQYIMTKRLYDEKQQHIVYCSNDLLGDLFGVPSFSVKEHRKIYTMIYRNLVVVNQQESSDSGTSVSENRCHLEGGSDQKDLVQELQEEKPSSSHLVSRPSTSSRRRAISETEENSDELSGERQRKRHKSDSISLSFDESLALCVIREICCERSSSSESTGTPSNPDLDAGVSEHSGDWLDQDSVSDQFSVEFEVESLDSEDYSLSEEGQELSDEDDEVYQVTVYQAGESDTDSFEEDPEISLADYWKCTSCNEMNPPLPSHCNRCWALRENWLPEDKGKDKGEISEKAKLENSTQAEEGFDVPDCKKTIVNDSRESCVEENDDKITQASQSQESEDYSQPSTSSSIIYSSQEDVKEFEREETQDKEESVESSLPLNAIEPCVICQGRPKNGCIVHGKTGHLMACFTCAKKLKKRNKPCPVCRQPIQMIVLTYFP
Mdm2-MdmX conf = Mdm2-MdmX complex disruptors, retested hits, confirmation, luminescence, single concentration; 10,000 tested, 55% active; shares compounds with Mdm2 MdmX PPI; Mdm2-MdmX binding, luminescent assay; inhibition, % at 8 µM; in the data active = inhibition above about 40%
FLuc counter = full-length luciferase signal inhibition, confirmation, counter-screen for Mdm2/MdmX interaction inhibitor project, cell-based, single concentration, SaOS-2 | SaOS-2 full-length luciferase counterscreen, luminescence | 6,200 tested, 77% active | shares compounds with Mdm2 MdmX PPI | inhibition, % at 8 µM;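 active = mean inhibition at 8 µM reaching about 37%, which flags the compound as non-specific, limit read from the data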;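 note: p53-null SaOS-2 cells with luciferase driven by a doxycycline-inducible promoter; compound on cells about two nights before reading with doxycycline added after day one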
* marks the source's active call; other numbers are inactive results; / = no result shown. Compounds with a hit are over-represented: about 5.7% of the library has one in this group of screens.

SMILES | SKKanGAS inh | Calb FLC | Beta apoptosis | T cruzi repl | CSC inhib | Mdm2 MdmX PPI | Mdm2-MdmX conf | others
O=C(N/N=C/c1cc(Br)c(O)c(Br)c1O)c1cccnc1 | 7.7 | / | 34.0 | 1.7 | 55.4 | -10.6 | /
CC(=O)C1=C(O)C(=O)N(c2ccccn2)C1c1cccc(F)c1 (stereo not drawn) | -3.7 | -1.0 | 0.4 | -10.8 | -11.2 | -2.6 | /
COc1cc(OC)cc(C(=O)N/N=C\c2ccoc2)c1 | -4.3 | 0.4 | -5.9 | 14.8 | -10.8 | -2.0 | /
O=C(Nc1ccc(Cl)c(C(F)(F)F)c1)[C@@H]1CC=C[C@@H]2CCN(Cc3ccc(Cl)c(Cl)c3)C(=O)[C@@H]21 | 5.5 | 2.8 | 7.7 | 50.4 | 35.1 | 62.6* | 1.4
COc1ccc(NC(=O)[C@H](C)NC(=O)C2CCN(S(=O)(=O)c3ccc(C)cc3)CC2)cc1OC | 8.0 | 6.2 | 2.2 | -9.1 | 9.9 | 17.1 | /
COc1ccc(CC2(CO)CCN(Cc3ccc(NC(C)=O)cc3)CC2)cc1 | 6.4 | -3.7 | 0.4 | 4.5 | -1.2 | -11.5 | /
CCOC(=O)CS(=O)(=O)c1nc(-c2ccccc2)cc(C(F)(F)F)n1 | -12.1 | -4.9 | 95.8* | -31.6 | 98.9* | 100.6* | 97.7* | FLuc counter=-0.5
COc1ccc(Cc2nc3ccc(C(=O)NCCc4cccc(C)n4)cc3o2)cc1 | 0.9 | 1.0 | -6.5 | -8.9 | 0.3 | 17.0 | /
COc1cc(C(=O)O/N=C(\N)c2cccc([N+](=O)[O-])c2)cc(OC)c1OC | -4.4 | -1.9 | / | 13.2 | -4.1 | 74.4* | 36.5 | FLuc counter=102.8*
CCN(CC)C(=O)Oc1ccc(Cl)c2cccnc12 | -13.0 | -2.8 | -1.4 | -2.4 | -8.5 | 4.4 | /
CCOC(=O)c1[nH]c2ccc(OC)cc2c1NC(=O)/C=C/c1ccc2c(c1)OCO2 | -2.3 | 16.8 | 3.6 | 14.2 | 16.1 | -2.2 | /
CCc1cc2c(=O)n(Cc3ccco3)c(SCc3c(C)noc3C)nc2s1 | 99.5* | 36.4 | 5.1 | 25.6 | 58.9 | 71.8* | 66.5* | FLuc counter=48.3*
O=C1Nc2cc(C(=O)NCCCN3CCOCC3)ccc2S/C1=C/c1cccc(Cl)c1 | 21.3 | 0.5 | 5.7 | 2.0 | 8.0 | 73.3* | 2.0
CCCCCC(=O)Nc1cccc(C2=NOC3(C2)C[C@@H](C(N)=O)N(C(=O)CC(c2ccccc2)c2ccccc2)C3)c1 (stereo partly drawn) | 35.1 | 7.0 | -1.7 | 76.2* | 17.9 | 53.0* | 48.3* | FLuc counter=65.1*
CC1CCCC(NC(=O)c2ccc(F)c(S(=O)(=O)N3CCOCC3)c2)C1C (stereo not drawn) | -1.4 | -2.5 | 0.3 | -6.6 | -4.2 | 7.2 | /
O=S(=O)(Nc1ccc(-n2cnnn2)cc1)c1cccs1 | / | / | -5.3 | / | -17.8 | -39.2 | /
CCC1CCCCN1CCCNC(=O)c1ccc(/C=C2/Sc3ccccc3NC2=O)cc1 (stereo not drawn) | -6.6 | 3.7 | 28.9 | -12.6 | -2.4 | 85.9* | 39.8 | FLuc counter=55.2*
O=C(C[C@H]1C[C@H](C(=O)N2CCOCC2)[C@@]2(CCC3CCCC3)c3[nH]c4cc(-c5ccco5)ccc4c3CCN2C1=O)NCCN1CCOCC1 | / | / | / | / | / | 42.7 | /
CC(C)(C)OC(=O)C[C@@H]1C/C=C\C[C@H](CC(=O)N(CCO)Cc2ccccc2)C(=O)N[C@H](Cc2ccccc2)COC1=O | / | / | -1.6 | / | / | 0.3 | /
COc1ccc(CCNC(=O)C(NS(=O)(=O)c2cccc3nsnc23)C(C)C)cc1OC (stereo not drawn) | -1.5 | 6.4 | / | -6.3 | / | 22.0 | /
COc1ccc(CC(=S)NCCc2ccccc2)cc1 | -5.8 | -12.8 | -5.1 | -4.8 | -2.9 | 8.7 | /
COc1cccc(-c2sc3ccccc3c2-c2ccc(OCCN(C)C)cc2)c1 | / | / | 20.0 | / | 104.4* | 100.5* | 25.2
COC(=O)N1CCN(c2ccc(Cl)c(Cl)c2)CC1 | -21.3 | -1.0 | 1.5 | -13.4 | 6.7 | -5.5 | /
CC(C)c1cccc(O)c(=O)c1 | 1.8 | -3.9 | -3.0 | -5.0 | 13.9 | 86.4* | 74.2* | FLuc counter=27.6

Screening results deposited in PubChem BioAssay by several laboratories.
